From PubChem
GRK2 aptamer HTS: compounds blocking aptamer binding on GRK2 – biochemical, human GRK2, bead flow cytometry, HTS, primary screen; FAM-aptamer displacement from GRK2; inhibition of aptamer binding, % at 10 µM; 0.59% of 330,000 active;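 active means inhibition of aptamer binding above 40%, roughly 3 SD of noise, on plates passing a quality check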;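 further: median bead fluorescence of bound FAM aptamer so fluorescent compounds give negative values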
EBV gp42 block: Epstein-Barr virus gp42 inhibitors, primary screen, biochemical, uHTS, fluorescence polarization; Glycoprotein 42 (Epstein-Barr virus (strain AG876)), Q1HVG2; Fluorescence polarization binding assay, mP read-out; inhibition, % (tested at 21.74 µM); 0.42% of 220,000 active; in the data active means inhibition above about 50%
Target sequence (Q1HVG2 whole entry, looked up): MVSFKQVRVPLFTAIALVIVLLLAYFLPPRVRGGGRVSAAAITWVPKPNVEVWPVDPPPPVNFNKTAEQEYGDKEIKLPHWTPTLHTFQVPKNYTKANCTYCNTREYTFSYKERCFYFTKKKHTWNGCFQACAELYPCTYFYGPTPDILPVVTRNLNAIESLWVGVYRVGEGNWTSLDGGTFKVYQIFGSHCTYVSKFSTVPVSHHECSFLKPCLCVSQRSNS
LANA DNA inh: inhibitors of KSHV C-LANA binding to DNA, primary screen, biochemical, fluorescence polarization, FAM-LBS DNA, MBP-C-LANA, single point; Kaposi's sarcoma herpesvirus LANA C-terminal domain (residues 932-1162) DNA binding; inhibition, % at 9 µM; 0.078% of 340,000 active;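 active means highest replicate inhibition at or above 60% at 9 µM, even if other replicates fall short; inactive means all replicates below 60% inhibition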;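 further: 0% = neutral control wells and 100% = 4 µM acridine orange control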
T cell HTS: modulators of CD8 T cell-vesicle binding, primary screen, mouse 2C CD8+ T cells, flow cytometry; response (vesicle binding), % at 7 µM; 2C CD8+ T cell-vesicle binding; stronger effect = lower value; 0.068% of 330,000 active; AID 2052, 2009;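 active means response, share of CD8 T cells binding vesicles, and their 90th percentile fluorescence all below set limits, cut at about 80% in these data, passing the limit was not always enough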;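 further: values below 100% mean blocked vesicle binding to the CD8+ T cells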
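Also added: QL9-peptide-loaded Drosophila micro-vesicles bearing Ld, ICAM-1 and B7-1; Test system: purified 2C TCR transgenic mouse naive CD8+ T cells; Measured by: cytometric PE anti-B7-1 and Alexa647 anti-CD8 signals after 1% paraformaldehyde fixation; Timing: binding step 1.5 h, 37 °C, antibody labelling 20 min, ice.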
Keap1 Nrf2 FP: Keap1-Nrf2 protein-protein interaction inhibitors, primary screen, biochemical, fluorescence polarization, single point. Kelch-like ECH-associated protein 1 (Homo sapiens), Q14145. Keap1 Kelch-Nrf2 peptide fluorescence polarization, 1536-well. inhibition, % at 9.4 µM. 0.15% of 340,000 active. AID 504523, 2011; in the data active means inhibition above about 12%;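 further: human Keap1 Kelch domain with fluorescein labeled Nrf2 9mer peptide probe; 0% = neutral control wells and 100% = peptide positive control; higher means more block of Keap1 binding to Nrf2 peptide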
MEX-5 binding: MEX-5 zinc finger RNA-binding disruptors – biochemical, C. elegans, fluorescence polarization, MLPCN library, primary screen. Zinc finger protein mex-5 (Caenorhabditis elegans), Q9XUB2. MEX-5/FITC-TCR2 RNA binding; stronger effect = lower value. activity score (negative = inhibition of binding), % at 10 µM. 0.38% of 300,000 active. AID 1832, 2009;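 active means inhibition past about -25% in most replicates, and total fluorescence under double the plate's negative control median, limit read from the data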;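 further: 0% = DMSO and -100% = 5 µM competing unlabeled TCR2 RNA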
Target sequence (Q9XUB2 whole entry, looked up): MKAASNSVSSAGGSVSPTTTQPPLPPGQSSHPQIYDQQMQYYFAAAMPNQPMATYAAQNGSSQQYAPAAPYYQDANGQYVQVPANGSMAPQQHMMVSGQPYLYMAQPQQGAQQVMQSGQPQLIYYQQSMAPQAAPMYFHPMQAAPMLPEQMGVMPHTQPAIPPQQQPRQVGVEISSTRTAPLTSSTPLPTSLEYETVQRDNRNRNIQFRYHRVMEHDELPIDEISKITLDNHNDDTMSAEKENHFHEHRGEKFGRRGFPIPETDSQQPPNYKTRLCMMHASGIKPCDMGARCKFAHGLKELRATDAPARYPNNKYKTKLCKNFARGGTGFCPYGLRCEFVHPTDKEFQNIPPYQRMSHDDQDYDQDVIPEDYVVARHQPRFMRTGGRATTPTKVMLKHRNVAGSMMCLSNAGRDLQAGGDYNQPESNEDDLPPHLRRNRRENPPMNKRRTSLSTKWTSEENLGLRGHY
An asterisk follows results filed as active; i = inactive; ? = inconclusive; / = no result given. The list is not random: actives were taken first. Their share in the collection is about 1.3%.

SMILES	GRK2 aptamer HTS	EBV gp42 block	LANA DNA inh	T cell HTS	Keap1 Nrf2 FP	MEX-5 binding
COc1ccc(OC)c(C(C)NC(=O)C23CC4CC(CC(C4)C2)C3)c1 (stereo unspecified)	1.0	/	108.7*	178.1	-0.1	-0.3
O=C(Nc1ccc(Cl)cn1)C1CCCN(c2ncnc3c2nc2n3CCCCC2)C1 (stereo unspecified)	1.0	/	1.4	480.5	-2.0	-0.8
COc1ccc(Br)c(C(=O)Nc2cccc(Cl)c2Cl)c1	4.0	4.4	2.0	282.5	-1.2	-0.1
CC(=O)Nc1ccc(Nc2c3c4c(cccc4n(C)c2=O)C(=O)c2ccccc2-3)cc1	0.0	140.5*	1.6	118.2	3.0	-2.3
Cc1ccc(C(=O)Nc2cnc3sc(C)nn3c2=O)cc1	0.0	-2.8	2.2	203.6	-3.3	-2.7
CCOC(=O)c1c2ccc(OCC(=O)N/N=C/c3ccc(C)cc3)cc2n2ccccc12	0.0	42.5	-0.1	494.3	-1.0	-29.4*
CCN(CC)C(=O)CSc1nnc2nnc3cc(Cl)ccc3n12	0.0	66.6*	6.0	617.7	5.8	-31.7*
O=C(CSc1ccc(Cl)cc1)c1ccco1	58.0*	15.1	3.8	700.0	-3.5	-2.7
O=C(NCCc1cccc(Cl)c1)C1CCC(=O)N(Cc2ccc(Cl)cc2)C1 (stereo unspecified)	0.0	/	-0.4	284.3	-1.8	1.3
O=C(CCCN1C(=O)/C(=C\c2cccs2)SC1=S)Nc1ccc(O)cc1C(=O)O	0.0	/	-0.1	i	-7.4	-1.1
O=c1oc2ccccc2c(N2CCOCC2)c1[N+](=O)[O-]	2.0	-1.2	1.2	869.9	-5.3	0.0
N=C1/C(=C\c2ccc(-c3ccc(C(=O)O)cc3)o2)C(=O)N=C2SC=C(c3ccccc3)N12	/	61.1*	1.6	/	-12.5	-1.3
c1ccc2nc3[nH]cnc3nc2c1	2.0	15.3	0.9	420.3	-4.4	7.1
CCOc1cc(/C=C2/NC(=O)N(CC(=O)OC)C2=O)ccc1OC	9.0	-2.2	1.3	152.2	-0.1	0.7
O=C(CCSc1ccc(Cl)cc1)c1ccco1	0.0	/	-2.3	586.7	3.0	-1.4
Cc1cccc(-n2c(C)cc(C=C3C(=O)c4ccccc4C3=O)c2C)c1	1.0	31.7	13.0	i	3.9	-31.0*
CN(CCOc1ccc(Cl)cc1)C(=O)c1ccccc1SCC(=O)N1CCCC1	0.0	/	-0.5	335.5	-0.1	/
COc1cc(/C=C2\C(=O)NN(c3ccccc3)C2=O)cc([N+](=O)[O-])c1O	0.0	-15.9	14.8	165.0	0.0	-29.6*
C=CCn1c(O)c(N=NC(=O)CNC(=O)/C=C/c2ccc(OC)cc2)c2ccccc21	2.0	-9.8	-0.6	527.8	-1.5	-5.7
CC(C)OC(=O)c1c2c(n3ccccc13)C(=O)c1ccccc1C2=O	24.0	87.6*	24.7	123.2	?	-30.5*
CCn1c(CSc2n[nH]c(N)n2)nc2cc(C(=O)O)ccc21	1.0	64.0*	2.3	i	-2.8	2.8
COc1ccccc1N1C(=N)S/C(=C\c2ccc(-c3ccccc3C(=O)O)o2)C1=O	44.0*	-68.6	2.2	235.4	-14.9	-9.5
CC(=O)NCCc1ccc(S(=O)(=O)NC2OC(=O)c3ccccc32)cc1 (stereo unspecified)	2.0	-9.2	-1.2	536.7	-1.7	0.4
Cc1ccc(NC(=S)N=Nc2c(O)[nH]c3ccccc23)cc1	0.0	-2.8	-0.1	265.2	-2.5	1.4
Cc1ccccc1C(=O)NNC(=O)c1cccn1C	1.0	/	1.6	277.8	-1.9	-0.8
SMILES	GRK2 aptamer HTS	EBV gp42 block	LANA DNA inh	T cell HTS	Keap1 Nrf2 FP	MEX-5 binding
COc1ccc(/C=C/C(=O)OC2CCCN(C)C2)cc1 (stereo unspecified)	1.0	-4.4	0.3	433.2	-1.7	0.7
CCN(Cc1ccccc1)S(=O)(=O)c1ccc2c(c1)NC(=O)CS2	0.0	/	-1.1	98.3	0.2	0.6
COc1ccc(C2c3[nH]c4ccccc4c3C[C@H]3C(=O)N(C4CCN(Cc5ccccc5)CC4)CC(=O)N23)c(OC)c1 (stereo partly specified)	0.0	/	0.0	240.2	-1.9	0.3
CC(C)C[C@H]1CNC(=O)C(=O)N1CC1CCN(CCc2ccc(-c3ccccc3)cc2)CC1	/	/	0.9	/	-0.7	/
Cc1ccccc1NC(=O)Cc1nc(COC(=O)c2cc([N+](=O)[O-])ccc2N)cs1	55.0*	/	-0.9	344.6	0.5	1.1
CC1CCCCN1c1cc(C#N)c(C#N)cc1[N+](=O)[O-] (stereo unspecified)	0.0	3.8	0.5	373.3	-4.5	1.2
Cc1ccc(C2C=C(c3ccccc3)Nc3ncnn32)cc1 (stereo unspecified)	0.0	/	4.7	343.8	-1.1	2.0
CCCOC(=O)CCCCC1SCC(NC(=O)OC)C1NC(=O)OC (stereo unspecified)	0.0	-6.2	0.6	i	-6.7	0.9
COc1ccc(OC)c(C2C3CN(C(C)C)CC=C3C(C#N)=C(N)C2(C#N)C#N)c1 (stereo unspecified)	0.0	49.4	20.0	306.9	1.0	-38.3*
Cn1c(=O)c(C(=O)CN2CCc3ccccc32)c(N)n(Cc2ccccc2)c1=O	0.0	-7.3	1.6	282.7	-5.3	-1.1
COc1cc2c3nnc(-c4ccccc4)c-3cn(Cc3ccccc3F)c2cc1OC	0.0	-151.3	/	140.3	/	-58.9*
COc1nc(N/N=C/c2ccc(-c3cccc([N+](=O)[O-])c3)o2)nc(N2CCOCC2)n1	/	91.5*	/	/	/	-0.7
CSc1nc(-c2ccco2)nn1C(=O)c1ccccc1	0.0	-21.1	0.0	147.3	-6.7	2.2
COc1cc(C2C(C#N)=C(N)Oc3n[nH]c(-c4cccnc4)c32)cc(Br)c1O (stereo unspecified)	3.0	-15.4	-0.2	264.4	-7.1	-33.6*
CCOC(=O)c1ccc(NC(=O)NS(=O)(=O)c2ccc(C)cc2)cc1	0.0	-7.0	2.0	352.9	2.2	0.8
CCn1c(C)nc2cc(C(=O)NNC(=O)CN(C)S(=O)(=O)c3ccc(NC(C)=O)cc3)ccc21	100.0*	/	0.1	151.3	-6.0	/
COc1cccc(F)c1C(=O)NC(=O)Nc1ccc2nc(C)oc2c1	2.0	27.4	22.4	796.6	2.8	-30.6*
Cc1cc(Cl)c(OCCCSc2nc(C)cc(=O)[nH]2)c(Br)c1	0.0	-10.6	0.1	74.5*	-3.3	/
Cc1cc2oc(=O)cc(CN(C)Cc3ccccc3Cl)c2cc1C	2.0	/	-1.0	490.9	1.1	0.5
